Drawing on the RNAGym collection of RNA variant scans (doi:10.1126/science.aae0568), this text covers yeast fitness for 167 variants.

Fewer inactive variants are shown than the library holds.

To fix the notation:
B1: tRNA (parent)
chain: GUUCCGUUGGCGUAAUGGUAACGCGUCUCCCUCCUAAGGAGAAGACUGCGGGUUCGAGUCCCGUACGGAACG

The data set covers variants of B1. Description: yeast fitness relative to wild type (ratio to wild type); higher = fitter; tRNA-Arg(CCU), competitive growth, 37 C, YPD. In a few lines: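 Variants of the tRNA-Arg(CCU) gene were chemically synthesised with a 3% per-site mutation rate across 69 sites and placed at the native genomic locus in Saccharomyces cerevisiae. Six parallel replicates of the pooled strains were competed in YPD at 37°C for 24 hours, and gene amplicons from the start and end populations were read by 100-nucleotide paired-end sequencing. Darwinian fitness relative to wild type was derived from changes in genotype frequencies. Genotypes required ≥ 100 starting reads, and estimates < 0.5 were set to 0.5.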
With A21U U28A A42C C49G C62U, the yeast fitness is not above 0.5.

Take A42U U47G A57C C61A: the yeast fitness was not above 0.5.

As for G38C G41C A57C, the yeast fitness stood at 0.576.

For the variant A20U C34G A42G A43U A65G A70U, the yeast fitness was not above 0.5.

Consider C4A A14U C29U, for which the yeast fitness is 0.657.

Turning to C5G G10C A43U C62A, the yeast fitness is not above 0.5.

For the variant C4G G6A C11U C29A G63A A70G, the yeast fitness is not above 0.5.

As for U3C A14G C29G A37U A42G, the yeast fitness amounted to 0.609.

Regarding U7A G39C A45G, the yeast fitness is not above 0.5.

On to U3C U8C A69U, for which the yeast fitness was determined as 0.81.

For the variant C4G A40U A42C C66U, the yeast fitness was found to be 0.52.

C11U C31U G41U C49U: the yeast fitness amounted to 0.522.

On to C5U A20U A36G A65U, for which the yeast fitness is not above 0.5.

As to C4A A21C C22U G50C A70U, the yeast fitness came out at 0.73.

C46U G58A: the yeast fitness is 0.985.

In the case of U16C A40U A57C C66U, the yeast fitness is not above 0.5.

Turning to U28G C55G, the yeast fitness is not above 0.5.

Consider C5A A21C A43U C46G G50U C61G, for which the yeast fitness is not above 0.5.

Take U2G A21C C22G: the yeast fitness turned out to be 0.541.

Regarding G9A G10A G25A C31G G52A C61U, the yeast fitness is not above 0.5.

In the case of C11A A20U U28A C60G, the yeast fitness worked out at 0.521.

In the case of C11G A40G C60U U64C, the yeast fitness is not above 0.5.

As for C24G G68C, the yeast fitness amounted to 0.599.

In the case of G6A U59C C62U, the yeast fitness was determined as 0.543.

For G56C G67A, the yeast fitness stood at 0.592.

For C5U A37U, the yeast fitness was found to be 0.732.

On to C5G A20U G41C, for which the yeast fitness was not above 0.5.

As to C61A G67A A69C, the yeast fitness was determined as 0.524.

With G17A G41C C55A, the yeast fitness is not above 0.5.

With U2C U64C G68A, the yeast fitness came to 0.578.

Consider C61G G67C, for which the yeast fitness stood at 0.61.

Turning to U3A G18A C22U A65U, the yeast fitness was not above 0.5.

With C27A A43U, the yeast fitness was determined as 1.03.

Regarding C24U A69C A70C, the yeast fitness was 0.536.

In the case of U2A C5G C24U C30G C49U, the yeast fitness is not above 0.5.

On to G12A C29U C55G A65U, for which the yeast fitness was not above 0.5.

Regarding U2G A45G A65C, the yeast fitness was not above 0.5.

Consider G18C C30G A65C, for which the yeast fitness is 0.541.

For the variant A14U C30A C31G G41C A70U, the yeast fitness is not above 0.5.

Consider U2C A14C A40G, for which the yeast fitness was determined as 0.775.

As to U16A G52A A70C, the yeast fitness was not above 0.5.

In the case of U7G U47A C61A, the yeast fitness is 0.781.

In the case of C4U C11G A45U C61G, the yeast fitness was determined as 0.518.

Regarding U2C C24G A37G G58A G67A, the yeast fitness is not above 0.5.

For the variant U19A C22U G56A, the yeast fitness was determined as 0.547.

In the case of C24A A43U G48C, the yeast fitness is not above 0.5.

Regarding U16C C33U G63C, the yeast fitness worked out at 0.508.

A20C C29G A57U A70C: the yeast fitness is not above 0.5.

Turning to G12C U19G G25A C49U U59A U64A, the yeast fitness was not above 0.5.

For the variant A21G C22U U32C C33A A37G A57C, the yeast fitness was not above 0.5.

In the case of G10C U26A, the yeast fitness was 0.71.

Turning to U3A A42G U53A, the yeast fitness is not above 0.5.

As to C4A U28A, the yeast fitness was 0.761.

Take U16A G23C U26A C29U A42U G48A: the yeast fitness came out at 0.557.

In the case of G17A C22G, the yeast fitness was found to be 0.837.

As for U13C A65C, the yeast fitness came to 0.873.

With C27U G38A C61U C66A, the yeast fitness was not above 0.5.

In the case of C29A U54G, the yeast fitness was not above 0.5.

Take C29U A43U C46A G50A C61G G68A: the yeast fitness is not above 0.5.

On to U19G C31A U35A C55G G58C, for which the yeast fitness worked out at 0.519.

On to G6C C31U A36G G52C G68A, for which the yeast fitness was not above 0.5.

For C22G C30A, the yeast fitness was found to be 0.65.

As for A15C A65U, the yeast fitness turned out to be 0.841.

Regarding U54G A65U G67A, the yeast fitness came to 0.545.

For the variant U2G G9C A36U A45C, the yeast fitness was not above 0.5.

As for C49G C60U A65C, the yeast fitness was not above 0.5.

For the variant A21C G67U, the yeast fitness was found to be 0.656.

For the variant C4A A20U A43U U53C U59A C66U, the yeast fitness is not above 0.5.

For the variant C5U C11G U19G C24G C30U C61U, the yeast fitness was not above 0.5.

As for U7A A40U C55G G63C, the yeast fitness was not above 0.5.

For the variant G18C C30U A45C A69U, the yeast fitness is not above 0.5.

In the case of C5U C11A A21G A40U G68C, the yeast fitness was not above 0.5.

Take C11U G51A G63C A69U: the yeast fitness is not above 0.5.

As to U2C U8G C31G A42C G56A C61G, the yeast fitness turned out to be 0.507.

For C22A G51C, the yeast fitness was found to be 0.719.

For the variant C22G C31G C61A, the yeast fitness was not above 0.5.

In the case of U16A G17U G18C G48C, the yeast fitness stood at 0.764.

Take A21U C30U U32A G63C: the yeast fitness was not above 0.5.

Regarding G6A A15G C29A, the yeast fitness is not above 0.5.

Turning to C4G C55G G63A, the yeast fitness was found to be 0.558.

Consider C34U A37U, for which the yeast fitness was found to be 0.535.

Take G25C U26G C46G A70U: the yeast fitness is 0.62.

With A20G G52A, the yeast fitness worked out at 0.664.

C11G U13G C60U: the yeast fitness is not above 0.5.

For G41A G63C C66A, the yeast fitness is not above 0.5.

Take C5U C27U U28G C33G A36G: the yeast fitness was not above 0.5.

On to G6C G17A A37G C60G A70U, for which the yeast fitness is not above 0.5.

For G6A G44A G51C C66U, the yeast fitness was not above 0.5.

G10C C24A C30G A40G U47G C55U: the yeast fitness is not above 0.5.

As to G10A U35C A45G C49G G56A A65C, the yeast fitness was not above 0.5.

C27G U53A G63A: the yeast fitness is not above 0.5.

For the variant C22G C27G G39A U64C, the yeast fitness worked out at 0.604.

Turning to C11A A21C C55U, the yeast fitness was not above 0.5.

On to G25A C29G A45C C46G, for which the yeast fitness is not above 0.5.

In the case of C5A U35A, the yeast fitness stood at 0.73.

As for G6A A21C U28A, the yeast fitness was not above 0.5.

As for C5G A21G U26C C27G G48C G67A, the yeast fitness came out at 0.531.

On to C5G G6C C30G C33U A45U, for which the yeast fitness was not above 0.5.

With C5G A20U C46A A57U, the yeast fitness was not above 0.5.

Regarding A14C A21C C24U A36U A43U A65C C66U, the yeast fitness was not above 0.5.

As to A14G A15C A21G C46A A69U, the yeast fitness was not above 0.5.

As for C11A C31A G44C A65G, the yeast fitness turned out to be 0.553.

As to C11U C22G C29G G41A U54A U64G, the yeast fitness was not above 0.5.

For U8C G9C A21C C24G U32G G38A, the yeast fitness is not above 0.5.

On to C49U C55A C62U, for which the yeast fitness was determined as 0.699.

In the case of A43U U64G G67A, the yeast fitness was not above 0.5.

As to C31U A42C G44A A45U, the yeast fitness stood at 0.55.

Take U8G C22U: the yeast fitness turned out to be 0.632.

As to C5A C11U C46U G50C, the yeast fitness turned out to be 0.709.

With G9C A15C U53C C55G, the yeast fitness was not above 0.5.

Take A15G A37G G56C: the yeast fitness was not above 0.5.

Consider U13G C22U A70U, for which the yeast fitness came to 0.751.

On to G9A G48A G63A A69U, for which the yeast fitness is 0.764.

For the variant C4G C5U U13A A42U C61U, the yeast fitness was not above 0.5.

For U8C G17A C34U C55G, the yeast fitness is not above 0.5.

As for C29G A40G G63A, the yeast fitness was not above 0.5.

Regarding A20G C22G C27G C30U C31G G51C U54C A65G, the yeast fitness was not above 0.5.

Consider U2A U3A A45G C49U, for which the yeast fitness is 0.609.

Consider G12C C61A C62A, for which the yeast fitness is not above 0.5.

G17A A21C U53A: the yeast fitness is not above 0.5.

C4U A20C C34G A36G: the yeast fitness amounted to 0.606.

Take U7C U8A G23A: the yeast fitness is not above 0.5.

As to A36G A43G C62A, the yeast fitness was 0.553.

Take G17C U28A: the yeast fitness worked out at 0.554.

Regarding U3A A21C C24G C62U, the yeast fitness is 0.526.

Regarding U13A G58C A69U, the yeast fitness is 1.04.

As for U13C U19A G51C C55U U64G, the yeast fitness stood at 0.633.

As for C4U U16A A37C, the yeast fitness is not above 0.5.

Turning to U28C C55U, the yeast fitness came out at 0.685.

As to U3G A21G G38C C49U A69C, the yeast fitness was not above 0.5.

For the variant U8A C27U A42G, the yeast fitness was not above 0.5.

As to G10A A36G U59C A70G, the yeast fitness was not above 0.5.

Turning to U13G A14C G39C G41A C60G C61U C62G A65U, the yeast fitness was not above 0.5.

As to C27G U32G A36C C46G A70U, the yeast fitness is not above 0.5.

With G41C U54G, the yeast fitness is not above 0.5.

For U8C C11U A15C A21G C24G U28A, the yeast fitness was not above 0.5.

U19G C33U A40C A45C: the yeast fitness is not above 0.5.

With A14G A15C U26C G51C, the yeast fitness is 0.512.

As for G58A C62A, the yeast fitness came out at 0.904.

Take A21C C29U C31G A43U A65C: the yeast fitness was not above 0.5.

Consider U16C C22G A43U, for which the yeast fitness worked out at 0.692.

For the variant U13C G23A C29G A45U C62U, the yeast fitness was not above 0.5.

For the variant U26A U47G, the yeast fitness came out at 0.661.

Regarding C33G C34A A40C, the yeast fitness is not above 0.5.

On to C5G C29U A37G C66U, for which the yeast fitness was 0.536.

Regarding A36C G68C, the yeast fitness turned out to be 0.591.

Take C31U C33A C46A: the yeast fitness was 0.596.

For C49U G51C, the yeast fitness is 0.756.

For U3G A15G G23A U47C, the yeast fitness is not above 0.5.

For U2A C11G U54C C61G, the yeast fitness is not above 0.5.

As for A20C C30A, the yeast fitness turned out to be 0.746.

For A20G A65U A69U, the yeast fitness is 0.857.

With G48C C49U C62U, the yeast fitness stood at 0.637.

As for C5U A21U A57U C60A G68C, the yeast fitness was found to be 0.566.

As to U16A C30G A37C G68C, the yeast fitness was not above 0.5.

For A20C C30U C33G A40G, the yeast fitness was 0.537.

As for G25A A65U, the yeast fitness turned out to be 0.981.

For U2A C27G C31U, the yeast fitness was determined as 0.539.

As for G12A G39C C66U, the yeast fitness is 0.572.

As for C5A G17C G18C, the yeast fitness was found to be 0.579.

Regarding A20C C34G A42G, the yeast fitness came to 0.922.

G12C C24A C55U: the yeast fitness is not above 0.5.

As for G23C G58C, the yeast fitness is 0.669.

On to C29A A57U A65C, for which the yeast fitness was 0.584.

With C4U A40G C62U, the yeast fitness was 0.667.

Consider G9C U28C C31U, for which the yeast fitness is not above 0.5.

As to G9C A14G C49G, the yeast fitness is not above 0.5.
